The target of assay [1] is T1, Presequence protease, mitochondrial (Homo sapiens) (UniProt Q5JRX3).
T1 sequence (whole entry): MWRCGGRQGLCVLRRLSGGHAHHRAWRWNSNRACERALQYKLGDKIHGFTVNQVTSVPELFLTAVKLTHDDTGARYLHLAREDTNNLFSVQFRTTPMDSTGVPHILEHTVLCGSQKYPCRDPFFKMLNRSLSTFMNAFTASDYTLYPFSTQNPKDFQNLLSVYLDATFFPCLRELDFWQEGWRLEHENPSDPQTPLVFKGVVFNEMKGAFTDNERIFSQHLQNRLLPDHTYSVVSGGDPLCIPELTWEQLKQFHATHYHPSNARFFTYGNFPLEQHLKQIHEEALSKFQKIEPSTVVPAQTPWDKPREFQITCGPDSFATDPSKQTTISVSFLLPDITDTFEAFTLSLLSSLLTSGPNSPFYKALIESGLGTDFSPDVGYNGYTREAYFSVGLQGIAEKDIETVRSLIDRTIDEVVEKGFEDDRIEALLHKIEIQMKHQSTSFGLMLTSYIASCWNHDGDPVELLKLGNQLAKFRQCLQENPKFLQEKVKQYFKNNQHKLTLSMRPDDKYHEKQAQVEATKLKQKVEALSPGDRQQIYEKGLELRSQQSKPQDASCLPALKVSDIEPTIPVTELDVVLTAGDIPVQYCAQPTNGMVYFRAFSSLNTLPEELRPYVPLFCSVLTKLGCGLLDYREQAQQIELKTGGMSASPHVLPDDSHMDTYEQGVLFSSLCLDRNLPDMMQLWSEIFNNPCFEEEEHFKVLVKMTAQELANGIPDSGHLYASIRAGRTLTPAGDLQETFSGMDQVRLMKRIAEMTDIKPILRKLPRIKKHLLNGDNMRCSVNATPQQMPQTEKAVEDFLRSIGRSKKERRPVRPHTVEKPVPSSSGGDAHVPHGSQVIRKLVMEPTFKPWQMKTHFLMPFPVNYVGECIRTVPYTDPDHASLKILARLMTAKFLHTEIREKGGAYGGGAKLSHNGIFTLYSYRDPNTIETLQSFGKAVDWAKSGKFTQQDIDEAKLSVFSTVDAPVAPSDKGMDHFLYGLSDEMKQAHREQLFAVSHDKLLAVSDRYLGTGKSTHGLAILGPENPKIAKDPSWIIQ
In words: Agonist activity at human PreP assessed as degradation of fluorogenic substrate V at 1 uM measured for 10 mins by fluorometric analysis.

The target of assay [2] is T2, Presequence protease, mitochondrial (Homo sapiens, UniProt Q5JRX3).
T2 sequence (Q5JRX3 whole entry): T1 sequence (whole entry)
Put plainly: Agonist activity at human PreP assessed as degradation of fluorogenic substrate V measured for 10 mins by fluorometric analysis.

Assay [3] addresses T2, Presequence protease, mitochondrial. Put plainly: Agonist activity at human PreP assessed as degradation of ATP synthase pF1beta subunit (2 to 56) after 2.5 hrs by Immunoblotting assay. To be noted: in the assay text read “(2 to 54)” for “(2 to 56)”. Put shortly:
(§1)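 Purified human PreP (1 μg) incubated with biotin-labeled pF1β (2–54) presequence peptide (0.02 μg) in 20 mM HEPES-KOH pH 8.0, 10 mM MgCl2, with compound at 0.00001–100 μM, for 2.5 h. Reactions were stopped with sample buffer and resolved on 12% Bis-Tris gel. Blot probed with anti-F1β (1:2000), HRP anti-rabbit, ECL. Bands quantified by densitometry versus hPreP alone. EC50 from nonlinear log(agonist) vs normalized response fit.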
In general terms: A western blot detects proteins with antibodies after separation by electrophoresis.

Assay [4] deals with T1, Presequence protease, mitochondrial (Homo sapiens). Put plainly: Agonist activity at human PreP assessed as degradation of ATP synthase pF1beta subunit (2 to 56) after 2.5 hrs by Immunoblotting assay relative to control. To be noted: in the assay text read “(2 to 54)” for “(2 to 56)”. Put shortly:
as §1

Assay [5] shares this target. In words: Agonist activity at human PreP assessed as degradation of biotin-labeled amyloid beta (1 to 42) after 2.5 hrs by Immunoblotting assay relative to control. Put shortly:
(§2)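 Biotin-labeled Aβ(1–42) (0.02 μg) incubated 2.5 h with 1 μg purified hPreP in 20 mM HEPES-KOH pH 8.0 with 10 mM MgCl2, compound 0.00001–100 μM. Products were run on 12% Bis-Tris gel and transferred to nitrocellulose. Membrane dried and blocked in 2% milk-PBS, then probed with ExtrAvidin peroxidase and ECL. Degradation measured relative to enzyme alone. EC50 from nonlinear log(agonist) vs normalized response regression.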

Assay [6] shares this target. Put plainly: (§3) Agonist activity at human PreP assessed as degradation of biotin-labeled amyloid beta (1 to 42) after 2.5 hrs by Immunoblotting assay. In outline:
as §2

Assay [7] addresses T2, Presequence protease, mitochondrial. The assay is described as §3. In outline:
as §2

The target of assay [8] is T1, Presequence protease, mitochondrial (Homo sapiens). Put plainly: Agonist activity at human PreP assessed as degradation of biotin-labeled amyloid beta (1 to 42) up to 1 uM after 2.5 hrs by Immunoblotting assay. In outline:
as §2

Assay [9] has the same target. Put plainly: Agonist activity at human PreP assessed as degradation of ATP synthase pF1beta subunit (2 to 54) after 2.5 hrs by Immunoblotting assay.
For assay [10] the target is unchanged. Put plainly: Agonist activity at human PreP assessed as degradation of ATP synthase pF1beta subunit (2 to 54) at 1 uM after 2.5 hrs by Immunoblotting assay.

SMILES strings stand for the structures. The source made the active and inactive calls. No cut-off for these calls is given here.

Broadly, the EC50 is the concentration that produces a half-maximal response. For the compound `O=[N+]([O-])c1ccc2c(c1)N(Cc1cc(Br)ccc1O)C(c1cc(Br)ccc1O)N2Cc1cc(Br)ccc1O` (stereo not given), the fold change (FC) in assay [1] amounted to 1.8. Also, the EC50 in assay [2] came out at 57 nM; in assay [3] it was 601 nM; in [7] it was 402 nM. Also, the Activity in [4] is 55%; in assay [5], 54%; in assay [6], “Dose-dependent effect”; in assay [9], “Dose-dependent effect”. Further, the outcome in assay [8] and in [10] was Active.

The values are drawn from ChEMBL document CHEMBL3124788, “Identification of human presequence protease (hPreP) agonists for the treatment of Alzheimer's disease” (Eur J Med Chem, 2014).
